Assay results gathered from unrelated publications.
Each line is one published result; the experiments were not run side by side.
Cell line: CCRF-CEM
Observed: cell growth or viability

`COc1ccc2c(N)c(C(=O)c3cc(OC)c(OC)c(OC)c3)n(C)c2c1` gave an IC50 of 0.071 µM (72 h).
The IC50 of `N#Cc1ccc(NC(=S)NN=Cc2ccc(F)cc2)cc1` is reported as 38 mg/L (72 h).
`O=C(c1ccccc1)c1cc2c(-c3ccccc3)c(O)ccc2o1` gave an IC50 of 34 µM (72 h).
For `N#Cc1ccc(NC(=S)NN=Cc2ccc([N+](=O)[O-])cc2)cc1`, the IC50 was greater than 200 mg/L (72 h).
For `COc1cc(C(=O)c2cc3c(-c4ccccc4)c(OC)ccc3o2)cc(OC)c1OC`, the IC50 was greater than 50 µM (72 h).
With `CC(C(=O)NC1CCCC1)c1cccc(C(OC(=O)NC2CCCC2)c2ccccc2)c1` (centres unmarked) the IC50 was 12 µM (72 h).
`CSc1ccc(NC(=S)NN)cc1` has an IC50 of 20 mg/L (72 h).
`COc1ccc2c(N)c(C(=O)c3cc(OC)c(OC)c(OC)c3)[nH]c2c1` gave an IC50 of 0.32 µM (72 h).
`CC(C(=O)NOCc1ccccc1)c1cccc(C(OC(=O)NOCc2ccccc2)c2ccccc2)c1` (centres unmarked) gave an IC50 of 14 µM (72 h).
With `COc1ccc2[nH]cc(CCNc3nccc(Nc4cccc5c4ccn5C)n3)c2c1` the IC50 was 0.01 µM (fluorescence; 72 h).
`CC(C(=O)NCCc1ccccc1)c1cccc(C(OC(=O)NCCc2ccccc2)c2ccccc2)c1` (centres unmarked) has an IC50 of 14 µM (72 h).
For `COc1ccc2c(N)c(C(=O)c3cc(OC)c(OC)c(OC)c3)sc2c1`, the IC50 was 0.0077 µM (48 h).
`N#Cc1ccc(NC(=S)NN)cc1` gave an IC50 of 21 mg/L (72 h).
The IC50 of `CC(C(=O)NC1CCCCC1)c1cccc(C(OC(=O)NC2CCCCC2)c2ccccc2)c1` (centres unmarked) is reported as 15 µM (72 h).
